pKi: −log10 of the molar value. Blank lines part the entries; values can stand above or below the compound they belong to. Square brackets hold non-standard residues; d marks the D form. Peptide text beside a SMILES is read from it. ξ: configuration not given here. NMeY = CN[C@@H](Cc1ccc(O)cc1)C(=O)O; NMeF = CN[C@@H](Cc1ccccc1)C(=O)O; ξP = O=C(O)C1CCCN1; Ava = NCCCCC(=O)O
Tests used:
Mu-type opioid receptor = Mu-type opioid receptor (Rattus norvegicus, UniProt P33535); test: Displacement of [3H]DAMGO from mu opioid receptor in rat brain membrane by liquid scintillation counting analysis; assay type: cell membranes
Method in brief: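 Competitive radioligand binding at the mu (MOR) opioid receptor with [3H]-DAMGO as tracer; affinity expressed as Ki.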

[1] = molecular target: Kappa-type opioid receptor (Cavia porcellus, UniProt P41144); test: Displacement of [3H]U69593 from kappa opioid receptor in guinea pig cortices membrane by liquid scintillation counting analysis; assay type: cell membranes
Method in brief: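 Competitive radioligand binding at the kappa (KOR) opioid receptor with [3H]-U69,593 as tracer; affinity expressed as Ki.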

Chain of Kappa-type opioid receptor (P41144 whole entry): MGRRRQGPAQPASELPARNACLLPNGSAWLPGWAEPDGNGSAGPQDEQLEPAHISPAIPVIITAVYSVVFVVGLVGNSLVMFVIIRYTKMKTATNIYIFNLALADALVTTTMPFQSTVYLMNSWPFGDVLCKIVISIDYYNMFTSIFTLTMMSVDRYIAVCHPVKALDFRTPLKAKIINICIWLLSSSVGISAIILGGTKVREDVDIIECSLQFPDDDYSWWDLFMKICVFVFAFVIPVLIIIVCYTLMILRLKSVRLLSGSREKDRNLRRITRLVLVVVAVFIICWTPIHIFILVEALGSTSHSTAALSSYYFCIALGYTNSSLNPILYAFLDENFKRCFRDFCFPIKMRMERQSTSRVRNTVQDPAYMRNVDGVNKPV
Chain of Mu-type opioid receptor (P33535 whole entry): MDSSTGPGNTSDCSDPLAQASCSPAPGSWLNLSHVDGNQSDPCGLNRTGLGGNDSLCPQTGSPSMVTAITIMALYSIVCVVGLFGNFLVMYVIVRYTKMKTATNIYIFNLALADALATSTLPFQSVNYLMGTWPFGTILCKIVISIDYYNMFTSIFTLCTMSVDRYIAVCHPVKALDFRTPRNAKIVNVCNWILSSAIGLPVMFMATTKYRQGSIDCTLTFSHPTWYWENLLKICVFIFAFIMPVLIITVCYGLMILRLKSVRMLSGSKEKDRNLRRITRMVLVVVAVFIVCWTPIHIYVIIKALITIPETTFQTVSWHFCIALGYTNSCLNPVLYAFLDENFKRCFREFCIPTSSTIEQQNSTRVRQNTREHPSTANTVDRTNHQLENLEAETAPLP

Compound: CC(C)C[C@H]1CNC(=S)N1C[C@H](Cc1ccccc1)N(C)CCN(C)CCN1C[C@H](Cc2ccc(O)cc2)N(C)C1=S
- pKi (Mu-type opioid receptor): 5.15
- pKi [1]: 5.47

Compound: CN[C@H](CNCC(=O)N(C)CCN(C)[C@H](CN[C@H](CN)CC(C)C)Cc1ccccc1)Cc1ccc(O)cc1
- pKi (Mu-type opioid receptor): 5.82
- pKi [1]: 5.95

- pKi (Mu-type opioid receptor): 4.82
- pKi [1]: 4.03
Compound: CC(C)C[C@H]1CNC(=O)C(=O)N1C[C@H](Cc1ccccc1)N(C)CCN(C)CCN1C[C@H](Cc2ccc(O)cc2)N(C)C(=O)C1=O

Compound: CC(C)C[C@H]1CNCCN1C[C@H](Cc1ccccc1)N(C)CCN(C)CCN1CCN(C)[C@@H](Cc2ccc(O)cc2)C1
- pKi (Mu-type opioid receptor): 5.58
- pKi [1]: 5.51

Compound: CC(C)C[C@H]1CNC(=S)N1C[C@H](Cc1ccccc1)N(C)CCN1CCN(C[C@H](Cc2ccc(O)cc2)N(C)C)C1=S
- pKi (Mu-type opioid receptor): 6.13
- pKi [1]: 5.64

Compound: CC(C)C[C@H]1CNC(=N)N1C[C@H](Cc1ccccc1)N(C)CCN1CCN(C[C@H](Cc2ccc(O)cc2)N(C)C)C1=N
- pKi (Mu-type opioid receptor): 5.97
- pKi [1]: 4.95

Compound: CC(C)C[C@H]1CNCCN1C[C@H](Cc1ccccc1)N(C)CCN1CCN(C[C@H](Cc2ccc(O)cc2)N(C)C)CC1
- pKi (Mu-type opioid receptor): 5.94
- pKi [1]: 5.46

Compound: CC(C)C[C@H]1CNC(=S)N1C[C@H](Cc1ccccc1)N(C)C[C@@H]1CCCN1C[C@H](Cc1ccc(O)cc1)N(C)C
- pKi (Mu-type opioid receptor): 6.37
- pKi [1]: 5.48

Compound: CC(C)C[C@H]1CNC(=O)C(=O)N1C[C@H](Cc1ccccc1)N(C)C[C@@H]1CCCN1C[C@H](Cc1ccc(O)cc1)N(C)C
- pKi (Mu-type opioid receptor): 6.60
- pKi [1]: 4.98

Compound: CC(C)C[C@@H](CN)NC[C@H](Cc1ccccc1)N(C)C[C@@H]1CCCN1C[C@H](Cc1ccc(O)cc1)N(C)C
- pKi (Mu-type opioid receptor): 7.22
- pKi [1]: 5.89

Compound: CC(C)C[C@H]1CNC(=S)N1C[C@H](Cc1ccccc1)N(C)CCCCCN1C[C@H](Cc2ccc(O)cc2)NC1=S
- pKi (Mu-type opioid receptor): 4.96
- pKi [1]: 5.02

Compound: CC(C)CC(CN)NCC(Cc1ccccc1)N(C)CCCCCNCC(N)Cc1ccc(O)cc1 (stereo not drawn)
- pKi (Mu-type opioid receptor): 5.75
- pKi [1]: 5.79

Compound: CC(C)C[C@H](NC(=O)[C@H](Cc1ccccc1)N(C)C(=O)CCCCNC(=O)[C@@H](N)Cc1ccc(O)cc1)C(N)=O (H-Y[Ava][NMeF]L-NH2)
- pKi (Mu-type opioid receptor): 4.41
- pKi [1]: 4.65

Compound: CN[C@@H](Cc1ccc(O)cc1)C(=O)N1CCCC1C(=O)N(C)[C@@H](Cc1ccccc1)C(=O)N[C@@H](CC(C)C)C(N)=O (stereo partly drawn) (H-[NMeY][ξP][NMeF]L-NH2)
- pKi (Mu-type opioid receptor): 5.67
- pKi [1]: 5.69

— ChEMBL document CHEMBL3351968, “Synthesis and analgesic activity of alkylated, reduced and constrained oligoheterocyclic peptidomimetic analogs of Leu-enkephalin” (Bioorg Med Chem Lett, 2014)
